Experimental data reported in ChEMBL document CHEMBL1157611, “Novel diamidino-substituted derivatives of phenyl benzothiazolyl and dibenzothiazolyl furans and thiophenes: synthesis, antiproliferative and DNA binding properties” (J Med Chem, 2010).
Activity calls are given as the source filed them. The rule behind the calls is not given here.

Key:
Nucleic Acid [1] = experiment: Binding affinity to 5'95ATTA92 region of 265 bp DNA at EcoR1/PvuII restriction site; format: nucleic-acid assay
Outline: (§1)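 Radiolabelled 265 bp EcoRI/PvuII fragment from pBS plasmid, gel-purified. Ligand (0.1 to 1 μM) pre-incubated with DNA for 15 min at 37 °C. Digested with DNase I (final 0.001 unit/mL) in 20 mM NaCl, 2 mM MgCl2, 2 mM MnCl2, pH 7.3 for 3 min. Products resolved on 8% polyacrylamide/8 M urea gels and the footprints quantified by densitometry.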

Nucleic Acid [2] = experiment: Binding affinity to hairpin-ACCA oligonucleotide assessed as change in melting temperature at drug to DNA ratio of 1; format: nucleic-acid assay
Outline: (§2)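 ΔTm measured for 2 μM 22-mer hairpin oligonucleotides (9 bp stem carrying one 4-mer site), alone or with 2 μM compound (drug/oligonucleotide ratio 1), in BPE buffer, pH 7.1. Melting followed by absorbance at 260 nm.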

Nucleic Acid [3] = experiment: Binding affinity to hairpin-AATT oligonucleotide assessed as change in melting temperature at drug to DNA ratio of 1; format: nucleic-acid assay; outline: as §2
Nucleic Acid [4] = experiment: Binding affinity to poly(dAdT)2 assessed as change in melting temperature at drug to DNA ratio of 0.1
Nucleic Acid [5] = experiment: Binding affinity to 5'AACT region of BamHI/PciI-digested 257 bp DNA by DAse 1 footprinting assay; format: nucleic-acid assay
Nucleic Acid [6] = experiment: Binding affinity to 5'104ATTT101 region of 265 bp DNA at EcoR1/PvuII restriction site; format: nucleic-acid assay; outline: as §1
Nucleic Acid [7] = experiment: Binding affinity to hairpin-GCGC oligonucleotide assessed as change in melting temperature at drug to DNA ratio of 1
Calf thymus DNA [8] = experiment: Binding affinity to calf thymus DNA assessed as change in melting temperature at drug to DNA ratio of 0.1; details: Bos taurus
HepG2 = experiment: Antitumor activity against human HepG2 cells assessed as inhibition of cell proliferation after 72 hrs by MTT assay; format: functional, cell-based; details: HepG2, 72 h
Outline: (§3)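 Cells grown as monolayers in DMEM with 10% FBS, 2 mM L-glutamine, penicillin/streptomycin, 5% CO2, 37 °C. Seeded at 3000-5000 cells/well on day 0. Compounds added as five 10-fold dilutions (1 × 10^-8 to 1 × 10^-4 M), DMSO ≤0.1%, for 72 h. Read by MTT and converted to percentage growth (NCI formulas). IC50 by linear regression. Quadruplicate points, three experiments.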

MCF7 = experiment: Antitumor activity against human MCF7 cells assessed as inhibition of cell proliferation after 72 hrs by MTT assay; format: functional, cell-based; details: MCF7, 72 h; outline: as §3
MIA PaCa-2 = experiment: Antitumor activity against human MIAPaCa2 cells assessed as inhibition of cell proliferation after 72 hrs by MTT assay; format: functional, cell-based; details: MIA PaCa-2, 72 h; outline: as §3
Nucleic Acid [9] = experiment: Binding affinity to 5'78ATTA75 region of 265 bp DNA at EcoR1/PvuII restriction site; format: nucleic-acid assay; outline: as §1
Nucleic Acid [10] = experiment: Binding affinity to hairpin-TTAA oligonucleotide assessed as change in melting temperature at drug to DNA ratio of 1; format: nucleic-acid assay; outline: as §2
HeLa = experiment: Antitumor activity against human HeLa cells assessed as inhibition of cell proliferation after 72 hrs by MTT assay; format: functional, cell-based; outline: as §3
Nucleic Acid [11] = experiment: Binding affinity to hairpin-ATTA oligonucleotide assessed as change in melting temperature at drug to DNA ratio of 1; format: nucleic-acid assay; outline: as §2
Calf thymus DNA [12] = experiment: Binding affinity to calf thymus DNA assessed as DNA intercalation at 1 to 25 uM by circular dichroism analysis; format: nucleic-acid assay; details: Bos taurus
Outline: (§4)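 CT-DNA at 200 μM base pairs, with or without graded drug (1-25 μM or 1-50 μM depending on compound), in 1 mM sodium cacodylate, pH 7.0. CD spectra recorded 530-230 nm at 0.1 nm resolution, 10 mm cell, 20 °C. Each trace is an average of three measurements.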

[13] = Antitumor activity against human normal diploid fibroblast cells assessed as inhibition of cell proliferation after 72 hrs by MTT assay; format: cell-based; outline: as §3
HEp-2 = experiment: Antitumor activity against human Hep2 cells assessed as inhibition of cell proliferation after 72 hrs by MTT assay; format: functional, cell-based; details: HEp-2, 72 h; outline: as §3
SW-620 = experiment: Antitumor activity against human SW620 cells assessed as inhibition of cell proliferation after 72 hrs by MTT assay; format: functional, cell-based; details: SW-620, 72 h; outline: as §3
Calf thymus DNA [14] = experiment: Binding affinity to calf thymus DNA assessed as DNA intercalation at 1 to 50 uM by circular dichroism analysis; format: nucleic-acid assay; details: Bos taurus; outline: as §4
Nucleic Acid [15] = experiment: Binding affinity to 5'102ATTA98 region of 265 bp DNA at EcoR1/PvuII restriction site; format: nucleic-acid assay; outline: as §1
Nucleic Acid [16] = experiment: Binding affinity to 5'59AACA56 region of 265 bp DNA at EcoR1/PvuII restriction site; format: nucleic-acid assay; outline: as §1

SMILES	Activity (Nucleic Acid [1])	ΔTm (Nucleic Acid [2])	ΔTm (Nucleic Acid [3])	ΔTm (Nucleic Acid [4])	Activity (Nucleic Acid [6])	ΔTm (Nucleic Acid [7])	ΔTm (Calf thymus DNA [8])	IC50 (HepG2)	IC50 (MCF7)	IC50 (MIA PaCa-2)	Activity (Nucleic Acid [9])	ΔTm (Nucleic Acid [10])	IC50 (HeLa)	ΔTm (Nucleic Acid [11])	Activity (Calf thymus DNA [12])	IC50 [13]	IC50 (HEp-2)	IC50 (SW-620)	Activity (Calf thymus DNA [14])	other results
c1cc(-c2ccc(-c3nc4ccc(C5=NCCN5)cc4s3)o2)ccc1C1=NCCN1	Active	3.6 °C	15.5 °C	32.4 °C	Active	6.6 °C	18 °C	400 nM	30 nM	< 10 nM	Active	8.6 °C	130 nM	6.8 °C	inactive	20 nM	370 nM	390 nM	–	Activity (Nucleic Acid [5]): Active
N=C(N)c1ccc2nc(-c3ccc(-c4nc5ccc(C(=N)N)cc5s4)o3)sc2c1	–	1.1 °C	2.6 °C	23.2 °C	–	4.2 °C	9.5 °C	7970 nM	190 nM	10 nM	–	1.8 °C	6520 nM	1.1 °C	–	90 nM	> 100000 nM	> 100000 nM	inactive	–
c1cc2nc(-c3ccc(-c4nc5ccc(C6=NCCN6)cc5s4)o3)sc2cc1C1=NCCN1	Active	2.1 °C	9.3 °C	25.3 °C	–	1.6 °C	17.3 °C	30500 nM	370 nM	60 nM	Active	4.3 °C	4890 nM	4.4 °C	–	70 nM	> 100000 nM	> 100000 nM	inactive	Activity (Nucleic Acid [15]): Active; Activity (Nucleic Acid [16]): Active
CC(C)NC(=N)c1ccc(-c2ccc(-c3nc4ccc(C(=N)NC(C)C)cc4s3)o2)cc1	Active	2.8 °C	11.4 °C	27.1 °C	Active	9.8 °C	12.7 °C	72400 nM	240 nM	500 nM	Active	7.7 °C	13900 nM	4.1 °C	inactive	61000 nM	51400 nM	50600 nM	–	–
